Source: ChEMBL document CHEMBL1221219, “Selective blockade of 2-arachidonoylglycerol hydrolysis produces cannabinoid behavioral effects” (Nat Chem Biol, 2009)
The source made the active and inactive calls.

Assays:
[1] = target: T1, Cytosolic phospholipase A2 (Homo sapiens) (UniProt P47712); assay: Inhibition of recombinant cPLA2 4a expressed in HEK293 cells at 20 uM by FP-rhodamine labeling method; format: cell-based
T1 sequence (whole entry): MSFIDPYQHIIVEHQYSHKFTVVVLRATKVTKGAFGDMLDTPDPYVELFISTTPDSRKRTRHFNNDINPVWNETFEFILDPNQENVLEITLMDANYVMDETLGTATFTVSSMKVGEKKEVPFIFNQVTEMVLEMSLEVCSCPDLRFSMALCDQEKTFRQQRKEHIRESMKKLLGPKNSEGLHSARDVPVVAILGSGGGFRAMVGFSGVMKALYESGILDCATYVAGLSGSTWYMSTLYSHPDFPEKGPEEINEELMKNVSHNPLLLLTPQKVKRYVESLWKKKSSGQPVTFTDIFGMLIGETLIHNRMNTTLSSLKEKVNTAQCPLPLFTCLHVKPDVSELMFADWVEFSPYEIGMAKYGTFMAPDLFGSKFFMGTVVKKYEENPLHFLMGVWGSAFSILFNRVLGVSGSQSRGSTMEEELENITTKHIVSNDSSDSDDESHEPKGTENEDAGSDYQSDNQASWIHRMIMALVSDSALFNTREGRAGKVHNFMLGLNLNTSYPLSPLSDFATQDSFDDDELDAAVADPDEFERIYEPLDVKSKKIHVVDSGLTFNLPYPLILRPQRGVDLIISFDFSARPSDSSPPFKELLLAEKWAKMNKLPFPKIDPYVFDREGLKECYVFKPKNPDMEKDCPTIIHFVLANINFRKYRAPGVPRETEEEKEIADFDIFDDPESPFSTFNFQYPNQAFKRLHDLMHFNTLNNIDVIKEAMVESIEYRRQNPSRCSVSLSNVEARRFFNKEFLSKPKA

Mus musculus [2] = assay: Inhibition of MAGL in intraperitoneally dosed C57B1/6J mouse brain membrane assessed as increase in 2-AG level after 4 hrs relative to control; format: functional, organism-based
Method in brief: (§1)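 Male C57Bl/6J mice dosed i.p. in 4:1 v/v PEG300:Tween80, with vehicle controls; killed at set times (0.5-24 h, or 4 h). Brain membrane 2-AG hydrolysis measured by LC-MS substrate assay, and brain 2-AG measured by lipid LC-MS, relative to vehicle.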

Mus musculus [3] = assay: Inhibition of FAAH in C57B1/6J mouse brain membrane at 16 mg/kg, ip after 4 hrs by competitive activity-based protein profiling-MudPIT method; format: functional, organism-based; set-up: dose 16 mg/kg
Method in brief: (§2)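 After i.p. dosing in 4:1 PEG300:Tween80, male C57Bl/6J mice were killed at 4 h. Brain membrane proteomes from treated and vehicle mice were labelled with FP-biotin. Labelled proteins were enriched on avidin, digested on-bead with trypsin and analysed by multidimensional LC-MS. Proteins were identified by SEQUEST, and dosed samples were compared with vehicle.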

Mus musculus [4] = assay: Inhibition of PLA2G7 in C57B1/6J mouse brain membrane at 16 mg/kg, ip after 4 hrs by competitive activity-based protein profiling-MudPIT method; format: functional, organism-based; set-up: dose 16 mg/kg; method in brief: as §2
Mus musculus [5] = assay: Inhibition of FAM108A1 in C57B1/6J mouse brain membrane at 16 mg/kg, ip after 4 hrs by competitive activity-based protein profiling-MudPIT method; format: functional, organism-based; set-up: dose 16 mg/kg; method in brief: as §2
Mus musculus [6] = assay: Inhibition of CG167 in C57B1/6J mouse brain membrane at 16 mg/kg, ip after 4 hrs by competitive activity-based protein profiling-MudPIT method; format: functional, organism-based; set-up: dose 16 mg/kg
Method in brief: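 Mice were dosed 16 mg kg^-1 i.p. or vehicle and killed at 4 h. Brain membrane proteomes were labelled with FP-biotin, avidin-enriched, trypsin-digested on bead, analysed by multidimensional LC-MS and identified by SEQUEST.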

Mus musculus [7] = assay: Decrease in arachidonic acid levels in intraperitoneally dosed C57B1/6J mouse brain after 4 hrs by LC-MS; format: functional, organism-based
Method in brief: (§3)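 Male C57Bl/6J mice given 4, 8, 16 or 40 mg kg^-1 i.p. in 4:1 PEG300:Tween80 at 4 μl g^-1, or vehicle, and killed after 4 h. Whole-brain lipids were quantified by LC-MS.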

Mus musculus [8] = assay: Inhibition of FAAH in C57B1/6J mouse brain membrane at 10 mg/kg, ip by competitive activity-based protein profiling method; format: functional, organism-based; set-up: dose 10 mg/kg
Mus musculus [9] = assay: Change in 2-AG levels in intraperitoneally dosed C57B1/6J mouse brain by LC-MS; format: functional, organism-based; method in brief: as §3
Mus musculus [10] = assay: Effect on interstitial level of AEA in C57B1/6 mouse nucleus accumbens at 10 mg/kg, ip by following neuronal depolarization by microdialysis; format: functional, organism-based; set-up: dose 10 mg/kg
Method in brief: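 In vivo microdialysis from nucleus accumbens of C57Bl/6 mice after 10 mg kg^-1 i.p. Drug was given 1 h before neuronal depolarization, and interstitial AEA and 2-AG were measured in the dialysate.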

Mus musculus [11] = assay: Inhibition of MAGL in C57B1/6J mouse brain membrane assessed as increase in 2-AG level at 16 mg/kg, ip upto 24 hrs by competitive activity-based protein profiling method relative to control; format: functional; conditions: route intraperitoneal; method in brief: as §1
Mus musculus [12] = assay: Change in monoacylglycerol level in C57B1/6J mouse brain at 16 mg/kg, ip by LC-MS; format: functional, organism-based; set-up: dose 16 mg/kg
Method in brief: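 Mice received 16 mg kg^-1 i.p. in 4:1 PEG300:Tween80 and were killed at 0.5, 1, 2, 4, 8 and 24 h. Brain lipids, including N-acylethanolamines, MAGs, free fatty acids and arachidonic acid, were measured by LC-MS.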

Mus musculus [13] = assay: Induction of hypothermia in C57B1/6J mouse at 16 mg/kg, ip; format: functional, organism-based; set-up: dose 16 mg/kg
Method in brief: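 Male C57Bl/6J mice, 6-8 weeks, 20-26 g, given 16 mg kg^-1 i.p. in 4:1 v/v PEG300:Tween80 at 4 μl g^-1; vehicle controls received PEG300:Tween80 alone. Cannabinoid effects were scored in the tetrad test.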

O=C(Oc1ccc([N+](=O)[O-])cc1)N1CCC(C(O)(c2ccc3c(c2)OCO3)c2ccc3c(c2)OCO3)CC1
inactive: inhibition [1] | inhibition (Mus musculus [3]) | inhibition (Mus musculus [4]) | inhibition (Mus musculus [5]) | inhibition (Mus musculus [6]) | Activity (Mus musculus [9]) | Activity (Mus musculus [10]) | Activity (Mus musculus [12])
> 80%: inhibition in vivo at 16 mg/kg (Mus musculus [11])
active: inhibition (Mus musculus [2]) Dose-dependent effect | Activity (Mus musculus [7]) | inhibition (Mus musculus [8]) | Activity (Mus musculus [13])
